The source made the active and inactive calls. The calls are words filed in the database; no cut-off is given here.
How the values were obtained:
[1] = molecular target: Cystic fibrosis transmembrane conductance regulator (Homo sapiens) (UniProt P13569); experiment: Inhibition of CFTR transcription assessed as decrease of CFTR protein level at 50 uM by immunoblot method
[2] = molecular target: T1, Histone deacetylase 7 (Homo sapiens) (UniProt Q8WUI4); experiment: Inhibition of HDAC7 in human homozygous Fdelta508 primary bronchial epithelial cells assessed as induction of short circuit currents at 1 uM for 4, 6, and 8 days relative to control; format: cell-based; conditions: Epithelial cell
T1 sequence (whole entry): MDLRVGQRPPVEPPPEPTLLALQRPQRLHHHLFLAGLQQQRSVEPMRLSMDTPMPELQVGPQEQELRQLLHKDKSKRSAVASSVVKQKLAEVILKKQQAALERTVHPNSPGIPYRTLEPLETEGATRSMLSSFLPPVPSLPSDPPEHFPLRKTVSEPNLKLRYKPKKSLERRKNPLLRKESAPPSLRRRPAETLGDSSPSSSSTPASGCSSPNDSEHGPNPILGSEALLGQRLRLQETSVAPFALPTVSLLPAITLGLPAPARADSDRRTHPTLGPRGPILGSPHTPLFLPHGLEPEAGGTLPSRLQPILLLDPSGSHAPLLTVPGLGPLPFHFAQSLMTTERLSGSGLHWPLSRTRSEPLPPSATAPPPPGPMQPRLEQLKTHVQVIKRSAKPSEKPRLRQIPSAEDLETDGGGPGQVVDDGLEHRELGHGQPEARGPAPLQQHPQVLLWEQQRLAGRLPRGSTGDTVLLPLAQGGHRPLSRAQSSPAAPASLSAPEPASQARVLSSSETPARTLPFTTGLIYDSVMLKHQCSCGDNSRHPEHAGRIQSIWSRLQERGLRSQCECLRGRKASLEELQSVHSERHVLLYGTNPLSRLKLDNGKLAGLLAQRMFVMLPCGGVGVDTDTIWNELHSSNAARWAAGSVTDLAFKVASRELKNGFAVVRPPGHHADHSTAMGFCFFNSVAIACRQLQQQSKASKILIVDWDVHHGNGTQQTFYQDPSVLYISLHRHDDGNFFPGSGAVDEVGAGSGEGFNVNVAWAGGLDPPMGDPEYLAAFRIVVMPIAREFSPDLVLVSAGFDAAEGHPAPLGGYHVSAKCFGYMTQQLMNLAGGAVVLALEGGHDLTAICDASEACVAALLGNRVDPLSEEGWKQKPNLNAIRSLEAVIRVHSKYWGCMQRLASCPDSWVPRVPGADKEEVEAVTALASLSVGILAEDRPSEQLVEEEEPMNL
Summary of the method: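 Primary bronchial epithelial cells homozygous for ΔF508 from patients are grown on permeable supports. They are exposed to 1 μM for 4, 6 and 8 days against DMSO controls. ΔIsc is measured in Ussing chambers in μA/cm2, and is also compared with wild-type level.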

[3] = molecular target: T1, Histone deacetylase 7 (Homo sapiens); experiment: Inhibition of HDAC7 in wild-type CFTR expressing human primary lung cells assessed as forskolin-stimulated Fdelta508 CFTR channel activity at 10 uM after 24 hrs relative to control; format: cell-based; conditions: in the assay text read “Fdelta508 CFTR homozygous” for “wild-type CFTR expressing”
Summary of the method: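 Primary ΔF/ΔF human bronchial epithelial cells on permeable supports receive acute treatment, 10 μM for 24 h. The result is expressed relative to control.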

[4] = molecular target: T1, Histone deacetylase 7 (Homo sapiens); experiment: Inhibition of HDAC7 in wild-type CFTR expressing human primary lung cells assessed as induction of short circuit currents at 1 uM for 4, 6, and 8 days relative to control; format: cell-based
[5] = In vivo inhibition of HDAC; format: organism-based
BHK = experiment: Inhibition of HDAC expressed in hamster BHK cell line assessed as increase in plasma membrane Fdelta508 CFTR protein at 5 uM by immunofluorescence method; format: cell-based
Summary of the method: (§1)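 Surface ΔF508extope is labelled with HA.11 antibody under non-permeabilizing conditions.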

[6] = molecular target: T1, Histone deacetylase 7 (Homo sapiens); experiment: Inhibition of HDAC7 in Fdelta508 CFTR-expressing human CFBE41o- monolayers assessed as increase in short circuit currents at 10 uM
Summary of the method: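 CFBE41o- cells stably expressing ΔF508 CFTR are cultured on permeable supports and mounted for short-circuit current (Isc) measurement.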

[7] = molecular target: T1, Histone deacetylase 7 (Homo sapiens); experiment: Inhibition of HDAC7 expressed in hamster BHK cell line assessed as increase in plasma membrane Fdelta508 CFTR protein at 1 uM by immunofluorescence method; format: cell-based; summary of the method: as §1
[8] = molecular target: T1, Histone deacetylase 7 (Homo sapiens); experiment: Inhibition of HDAC7 in human CFBE41o- cell line assessed as correction of mutant Fdelta508 CFTR trafficking to cell surface as glycoform at 1 uM by Immunoblot analysis
Summary of the method: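 CFBE41o- ΔF508 cells in α-MEM/10% FBS/2mM L-glutamine/puromycin are dosed at 1 μM every 24 h, chronically for up to 8 days, against DMSO. Lysates are made in Tris-HCl/NaCl/1% Triton X-100. 15μg protein is run on 8% SDS-PAGE and probed with M3A7 by chemiluminescence. Band B (ER) and band C (post-Golgi) are quantified, and the C/B ratio is calculated.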

Sequence of Cystic fibrosis transmembrane conductance regulator (Homo sapiens) (P13569 whole entry, looked up): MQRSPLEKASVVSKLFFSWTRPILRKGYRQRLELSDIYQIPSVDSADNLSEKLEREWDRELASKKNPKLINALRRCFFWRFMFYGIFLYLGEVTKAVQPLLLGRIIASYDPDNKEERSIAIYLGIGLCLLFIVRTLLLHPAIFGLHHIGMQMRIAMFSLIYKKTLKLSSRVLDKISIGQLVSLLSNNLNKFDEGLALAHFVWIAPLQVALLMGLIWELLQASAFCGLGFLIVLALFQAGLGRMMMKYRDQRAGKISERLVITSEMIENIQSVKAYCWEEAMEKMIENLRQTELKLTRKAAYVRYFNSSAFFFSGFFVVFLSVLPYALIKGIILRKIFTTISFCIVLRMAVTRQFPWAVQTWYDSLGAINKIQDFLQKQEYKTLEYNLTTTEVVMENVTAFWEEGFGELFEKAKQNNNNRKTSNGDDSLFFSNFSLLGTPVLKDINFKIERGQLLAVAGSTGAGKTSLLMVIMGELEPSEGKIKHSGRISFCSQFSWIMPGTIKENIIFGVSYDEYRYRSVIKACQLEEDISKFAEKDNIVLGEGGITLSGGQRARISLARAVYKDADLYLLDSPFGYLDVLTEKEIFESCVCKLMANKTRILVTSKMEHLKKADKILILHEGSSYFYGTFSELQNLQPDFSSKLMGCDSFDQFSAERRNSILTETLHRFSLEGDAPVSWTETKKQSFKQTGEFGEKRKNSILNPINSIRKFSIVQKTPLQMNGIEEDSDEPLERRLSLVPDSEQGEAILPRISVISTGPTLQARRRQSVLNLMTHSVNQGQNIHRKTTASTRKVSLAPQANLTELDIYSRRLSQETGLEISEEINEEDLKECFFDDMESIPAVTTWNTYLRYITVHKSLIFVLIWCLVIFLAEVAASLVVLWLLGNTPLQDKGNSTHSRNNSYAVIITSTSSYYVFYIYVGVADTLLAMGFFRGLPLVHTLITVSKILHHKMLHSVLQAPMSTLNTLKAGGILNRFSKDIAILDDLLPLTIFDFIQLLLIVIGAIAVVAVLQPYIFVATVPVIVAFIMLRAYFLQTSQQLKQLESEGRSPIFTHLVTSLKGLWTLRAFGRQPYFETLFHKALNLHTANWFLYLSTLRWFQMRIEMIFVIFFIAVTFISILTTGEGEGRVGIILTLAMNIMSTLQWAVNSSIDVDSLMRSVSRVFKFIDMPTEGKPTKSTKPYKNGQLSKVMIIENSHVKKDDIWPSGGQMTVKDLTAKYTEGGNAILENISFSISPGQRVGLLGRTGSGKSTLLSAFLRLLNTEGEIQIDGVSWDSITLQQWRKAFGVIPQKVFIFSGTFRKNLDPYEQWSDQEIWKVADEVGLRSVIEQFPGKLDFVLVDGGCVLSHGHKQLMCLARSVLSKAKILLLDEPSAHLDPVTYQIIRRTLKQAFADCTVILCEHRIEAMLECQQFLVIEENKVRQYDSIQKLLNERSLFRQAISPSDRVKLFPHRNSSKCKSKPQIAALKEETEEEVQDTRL

| SMILES | inhibition [1] | Activity [3] | IC50 [5] | other results |
| --- | --- | --- | --- | --- |
| O=C(CCCCCCC(=O)Nc1ccccc1)NO | Active |  |  |  |
| C=C[C@@]1(C)CC(=O)[C@]2(O)[C@@]3(C)[C@@H](O)CCC(C)(C)[C@@H]3[C@H](O)[C@H](OC(C)=O)[C@@]2(C)O1 |  | 3.7 uA.cm'-2 |  | Activity [2]: 6.5 uA.cm'-2; Activity [4]: 23.1 uA.cm'-2 |
| Nc1ccccc1NC(=O)c1ccc(CNC(=O)OCc2cccnc2)cc1 [ENTINOSTAT] | Active |  | 5000 nM | inhibition (BHK): Active |

Second part, led by results:

| inhibition [1] | Activity [3] | IC50 [5] | SMILES | other results |
| --- | --- | --- | --- | --- |
| Active |  | 100 nM | CC(/C=C/C(=O)NO)=C\[C@@H](C)C(=O)c1ccc(N(C)C)cc1 [TRICHOSTATIN] |  |
|  | 3.7 uA.cm'-2 |  | O=c1c(-c2ccc(O)cc2)coc2cc(O)cc(O)c12 |  |
| Active |  | 1000 nM | O=C(CCCCCN1C(=O)c2cccc3cccc(c23)C1=O)NO | inhibition [6]: Active; inhibition [7]: Active; inhibition [8]: Active |

— ChEMBL document CHEMBL1255383, “Reduced histone deacetylase 7 activity restores function to misfolded CFTR in cystic fibrosis” (Nat Chem Biol, 2010)
